Screening results from PubChem BioAssay.
CaV13 FRET inh: Primary screen for inhibitors of IQ motif and Ca2+-dependent inactivation inhibitor domain binding in CACNA1D, Förster resonance energy transfer in living cells, …. HEK cells, CFP/YFP FRET ICDI-IQ, plate reader, 10 min; percent FRET-ratio fall versus neutral wells. inhibition, % at 12.3 µM. hit rate 0.098% among 340,000. AID 743397;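 active = mean replicate inhibition of at least 30% and at least 1% of replicates passing that level; inconclusive = only one of the two criteria is met; inactive = neither criterion is met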;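 also: 0% = median of the neutral control wells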
MLL AF4-AF9 inh: blocks AF4 peptide binding to human AF9; AlphaScreen, biotin-AF4 peptide binding to FLAG-AF9; inhibition, % at 10 µM; hit rate 0.47% among 350,000; AID 651704;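 active = every replicate reaching a set inhibition limit, whatever the replicate mean, cut at about 25% in these data; inconclusive = mean inhibition reaches that limit but some replicates miss it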;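 also: 0% = plate neutral control median and 100% = total signal loss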
SIRT5 block: sirtuin-5 (human) deacylase inhibition. Q9NXA8. Purified SirT5, succinyl-peptide AMC, trypsin-coupled fluorescence. inhibition, % at 15 µM. hit rate 1.1% among 330,000. AID 652115; in the data active = inhibition above about 15%; inconclusive = no clear call, values can overlap the other calls
Target sequence (Q9NXA8 whole entry, looked up): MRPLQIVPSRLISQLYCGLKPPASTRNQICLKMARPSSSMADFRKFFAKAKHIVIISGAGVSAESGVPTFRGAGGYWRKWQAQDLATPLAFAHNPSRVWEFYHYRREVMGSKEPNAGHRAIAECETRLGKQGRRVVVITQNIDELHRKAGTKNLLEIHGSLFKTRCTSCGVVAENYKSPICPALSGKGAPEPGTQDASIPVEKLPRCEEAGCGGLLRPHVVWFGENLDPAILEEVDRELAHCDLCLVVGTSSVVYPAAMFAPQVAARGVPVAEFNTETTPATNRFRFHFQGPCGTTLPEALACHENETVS
S100A4 MyoIIA: blocks human S100A4 binding to myosin IIA peptide | hit rate 0.14% among 360,000 | P26447 | inhibition, % at 10.7 µM | S100A4/TAMRA-MyoIIA peptide fluorescence polarization;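 active = mean inhibition of at least 70% across replicates, with every replicate also reaching that level; inconclusive = mean inhibition reaches 70% but some replicates fall short; inactive = mean inhibition below 70%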
Target sequence (P26447 whole entry, looked up): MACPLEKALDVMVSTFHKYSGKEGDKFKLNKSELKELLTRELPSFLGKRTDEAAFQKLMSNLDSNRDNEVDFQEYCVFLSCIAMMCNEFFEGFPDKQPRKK
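Test system: S100A4 monomer protein. Medium: HEPES buffer with Ca2+, pH 7.2. Reagent: fluorescent myosin IIA peptide, 5 nM. Compound dosing: single-point compound testing. Timing: 5 min between mix addition and reading. Benchmarks: DMSO neutral and TFP positive wells.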
DENV2 CPE: inhibitors of DENV2 cytopathic effect; DENV2-infected cells, cytopathic effect rescue, plate reader; CPE inhibition, % at 9.99 µM; hit rate 1.7% among 350,000; AID 651640; in the data active = CPE inhibition above about 20%, passing the limit was not always enough; inconclusive = no clear call, values can overlap the other calls; tested in BHK-21 cells;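 also: 0% = median of neutral control wells and 100% = median of positive control wells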
An asterisk follows results filed as active; ? = inconclusive; . = no result given; + = active, no number. Shown are actives, neighbours in structure and some others; about 2.7% of the full set was active somewhere.

SMILES	CaV13 FRET inh	MLL AF4-AF9 inh	SIRT5 block	S100A4 MyoIIA	DENV2 CPE
CS(=O)(=O)N1C[C@H](O)COC[C@@H]2O[C@H](CC(=O)NCc3ccc(-c4ccccc4)cc3)CC[C@H]21	.	15	-5	-13	7
COCC(=O)Nc1ccc2c(c1)[C@H]1C[C@@H](CC(=O)N(C)C)O[C@H](CO)[C@H]1O2	.	-7	-3	-33	0
C/C=C/c1ccc([C@H]2[C@@H](CO)N(C(=O)COC)[C@@H]2CNC(=O)CC)cc1	.	-2	-2	-6	-12
Cc1ccc(S(=O)(=O)N(C)C[C@@H]2OCCCC[C@@H](C)Oc3ccc(NS(C)(=O)=O)cc3C(=O)N([C@@H](C)CO)C[C@H]2C)cc1	.	0	2	0	36*
O=C1N(CCS(=O)(=O)c2ccccc2)Cc2ccccc2C[C@@]12N=C(c1ccc(OCCCO)cc1)O[C@H]2c1ccccc1	.	4	14	-22	-2
C[C@@H]1CN([C@@H](C)CO)C(=O)c2cc(NC(=O)Nc3ccc4c(c3)OCO4)ccc2O[C@@H]1CN(C)Cc1ccc2c(c1)OCO2	.	14	-2	7	42*
O=C(CNC(=O)c1ccccc1F)OCC(=O)N1CCCCC1	-4	-8	-9	3	-4
O=C(NC1CCCC1)[C@H]1[C@H](CO)[C@H]2Cn3c(ccc(-c4ccncc4)c3=O)[C@H]2N1CCc1ccccc1	.	1	19*	4	11
COc1ccc(-c2ccc([C@H]3[C@@H](CO)N4CCCCN(S(=O)(=O)c5cccs5)C[C@@H]34)cc2)cc1	.	-4	6	-3	22*
O=C(C[C@H]1CC[C@@H]2[C@H](COC[C@H](O)CN2C(=O)c2ccc(F)cc2)O1)NC1Cc2ccccc2C1	.	-2	11	-2	-2
N=c1c(C(=O)NC2CCCCC2)cc2c(=O)n3ccccc3nc2n1Cc1ccc(F)cc1	11	0	23*	6	4
Cc1noc(C)c1S(=O)(=O)N(C)C[C@@H]1OCCCC[C@H](C)Oc2ccc(NC(=O)Nc3ccc(F)cc3)cc2C(=O)N([C@H](C)CO)C[C@@H]1C	.	-2	-2	-7	7
CN=c1scc(-c2ccc([N+](=O)[O-])cc2)n1/N=C/c1ccco1	0	6	0	1	2
CC(C)[C@@H](C)NC(=O)N(C)C[C@H]1OCc2ccccc2-c2c(n(C)c3ccccc23)C(=O)N([C@@H](C)CO)C[C@H]1C	.	-2	-1	6	7
COC/C=C/C1=CC2=CC(=O)C(C)(OC(=O)c3cnc4ccccc4n3)C(=O)C2=CN1C(CO)CO (configuration not stated)	-7	.	.	-4	31*
C[C@@H]1CN([C@@H](C)CO)S(=O)(=O)c2ccc(C#CCN(C)C)cc2O[C@H]1CN(C)C(=O)CC1CC1	.	2	2	5	2
CCCN(C)C[C@@H]1OCCCC[C@@H](C)Oc2ccc(NC(=O)Cc3ccccc3)cc2C(=O)N([C@H](C)CO)C[C@@H]1C	.	2	-2	5	5
C[C@@H](CO)NC(=O)c1ccc2c3n(nc2c1)-c1ccccc1CO3	-12	-3	.	-6	40*
COc1cc(NCc2ccccc2O)c2ncccc2c1	-14	3	1	-2	8
C=CC[C@H](CC(=O)NCCO)C(=O)NCCOC(=O)[C@@H](CC=C)Cc1ccc(F)cc1	-10	.	.	0	47*
NS(=O)(=O)c1cccc2c1c([N+](=O)[O-])cc1nc(O)c(O)nc12	0	1	16*	5	17
C[C@@H]1CN([C@H](C)CO)C(=O)c2cccc(N(C)C)c2O[C@@H]1CN(C)C(=O)NC1CCCCC1	.	-3	27*	-12	-5
CO[C@@H]1CN(C)C(=O)c2ccc(NC(=O)Nc3cccc(Cl)c3)cc2OC[C@H](C)N(C(=O)Nc2c(C)noc2C)C[C@H]1C	.	-1	4	2	31*
CC(=O)N(C)C[C@H]1Oc2cc(-c3ccccc3)ccc2S(=O)(=O)N([C@@H](C)CO)C[C@@H]1C	.	1	-5	-7	33*
O=C(Oc1ccc(Oc2ccccc2)cc1)N1CCC(O)CC1	-17	-1	34*	-1	0
SMILES	CaV13 FRET inh	MLL AF4-AF9 inh	SIRT5 block	S100A4 MyoIIA	DENV2 CPE
Cc1ccc(C(=O)N/N=C/c2cccc(OC(=O)/C=C/c3ccco3)c2)cn1	-4	1	24*	-5	.
C[C@H]1CN=C(Nc2ccccc2)N1CCCC1CCCC1	-10	4	-5	-5	58*
COc1ccccc1NC(=O)N1CC(=O)N2[C@H](C1)[C@@H](c1ccc(-c3ccc(F)cc3)cc1)[C@@H]2CO	.	5	2	-2	7
O=C(NCCc1ccncc1)Nc1ccc(Cl)cc1	-6	.	.	.	.
O=C(C[C@H]1CC[C@@H]2NC[C@H](O)COC[C@H]2O1)NCCc1ccccc1	.	-1	0	-14	25*
C[C@@H]1CN([C@@H](C)CO)C(=O)c2cc(NS(=O)(=O)c3ccccc3)ccc2O[C@@H]1CN(C)CC1CCCCC1	.	-1	25*	9	-3
C[C@@H]1CN([C@H](C)CO)C(=O)CCCn2nncc2CO[C@@H]1CN(C)Cc1ccc(Oc2ccccc2)cc1	.	4	2	-1	-1
C[C@@H]1CN([C@H](C)CO)C(=O)Cc2cc(NS(=O)(=O)c3ccccc3)ccc2O[C@@H]1CN(C)Cc1ccccc1	.	2	4	79*	-10
Cc1noc(C)c1NC(=O)N[C@@H]1CC[C@@H](CC(=O)NCc2ccc(Cl)c(Cl)c2)O[C@H]1CO	.	-1	6	-3	3
CC(C)CC(CO)NS(=O)(=O)c1cccc(Cl)c1F (configuration not stated)	-5	-1	.	2	-2
C(=N/Nc1nccs1)/c1cccnc1	-4	0	19*	1	5
C[C@H](C(=O)N(C)C[C@@H]1OCc2ccccc2-c2c(n(C)c3ccccc23)C(=O)N([C@H](C)CO)C[C@H]1C)c1ccccc1	.	3	3	7	18
O=C(Cn1cnc2c(NCc3ccccc3)ncnc21)NCc1ccc2c(c1)OCO2	-6	-1	27*	0	12
C[C@@H]1CCCCO[C@H](CN(C)Cc2ccc(C(=O)O)cc2)[C@H](C)CN([C@@H](C)CO)C(=O)c2cc(NC(=O)Cc3ccccc3)ccc2O1	.	3	-3	13	0
Cc1ccc(SC[C@H](Cc2ccccc2)N2CC[C@@H](C)CCC2=O)cc1	-11	-15	.	-2	94*
